We go through 7 compounds from ChEMBL document CHEMBL1629604, “Targeting type III secretion in Yersinia pestis” (Antimicrob Agents Chemother, 2009).

Calls of active or inactive are those of the source. The calls are words filed in the database; no cut-off is given here.

Series [1] relates to HeLa. As to the kind of experiment: Cytotoxicity against human HeLa cells assessed as LDH release up to 60 uM after 3 hrs. It counts as cell-based. Summed up:
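HeLa cells seeded 1 day before in DMEM with 3% heat-inactivated FBS, then exposed to compound up to 60 μM at 37°C for 2–3 h. LDH in supernatant measured by kit. 0.1% Triton X-100 lysis gave the maximum and untreated cells the baseline; % cytotoxicity was calculated relative to both. Mean of three independent assays.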
On the technique in general: LDH leaks from cells whose membrane has failed.

Series [2] has as its system HeLa. Nature of the series: Cytotoxicity against human HeLa cells assessed as cell rounding up to 60 uM after 3 hrs. The format is cell-based. Summed up: (§1)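 HeLa monolayers seeded 1 day before at 1×10^5 cells/well in DMEM with 3% heat-inactivated FBS. Compound applied, cells incubated 37°C for 3 h. Monolayer disruption scored by microscopy as rounding and as percentage of cells detached from the plate.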

For series [3], the system named is Yersinia pestis. As to the kind of experiment: Toxicity in Yersinia pestis JG153 assessed as growth inhibition at 60 uM measured 6 mins intervals for 24 hrs. The format is organism-based.
Series [4] relates to HeLa. As to the kind of experiment: Cytotoxicity against human HeLa cells assessed as cell detachment up to 60 uM after 3 hrs. The format is cell-based. Summed up:
as §1

Series [5] can be described thus: (§2) Inhibition of T3SS-mediated YopM secretion in Yersinia pestis JG401 after 2 hrs by Western blotting.
For series [6], the system named is Yersinia pestis. The series is described as §2.
Another series relates to Escherichia coli. As to the kind of experiment: Inhibition of T3SS-mediated Tir secretion in enteropathogenic Escherichia coli KC14 harboring pKC17 at after 2 hrs by Western blotting. On the technique in general: In western blotting, separated proteins are transferred to a membrane and probed.
Series [7] can be described thus: (§3) Inhibition of T3SS-mediated YopH secretion in Yersinia pestis JG401 after 2 hrs by Western blotting.
In series [8] the test system is Yersinia pestis. The series is described as §3.
Series [9] in a line: (§4) Inhibition of T3SS-mediated YopD secretion in Yersinia pestis JG401 after 2 hrs by Western blotting.
Series [10] deals with Yersinia pestis. The description is as §4.
Series [11] concerns Yersinia pestis. As to the kind of experiment: Inhibition of translocation of YopE::Bla fusion from pMM85 expressing Yersinia pestis JG153 to human HeLa cells at 80 uM after 3 hrs by fluorescence microscopic analysis. It counts as functional, organism-based.
Series [12] concerns HeLa. As to the kind of experiment: Inhibition pCD1 positive Yersinia pestis JG153 T3SS-mediated morphological changes in human HeLa cells after 3 hrs. The format is cell-based.
Series [13] deals with Yersinia pestis. Nature of the series: Inhibition of translocation of YopE::Bla fusion from pMM85 expressing Yersinia pestis JG153 to human HeLa cells at 40 uM after 3 hrs by fluorescence microscopic analysis. It counts as functional.
The subject of series [14] is Yersinia pestis. Nature of the series: Inhibition of T3SS-mediated YopM secretion in Yersinia pestis JG401 t up to 60 uM after 2 hrs by Western blotting.
The subject of series [15] is Yersinia pestis. Nature of the series: Inhibition of T3SS-mediated YopD secretion in Yersinia pestis JG401 at up to 60 uM after 2 hrs by Western blotting.
Series [16] concerns Yersinia pestis. Nature of the series: Inhibition of T3SS-mediated YopD secretion in Yersinia pestis JG401 at 15 uM after 2 hrs by Western blotting.

In the case of `O=C(Nc1cccc(C2=NCCN2)c1)Nc1cccc(C2=NCCN2)c1` [IMIDOCARB], the Activity result with HeLa [1], with HeLa [2], in the series on Yersinia pestis [3] and with HeLa [4] was “Non-toxic” in each case.

Usually IC50 stands for the concentration at which inhibition is half-maximal. A low value points to inhibition by little substance. In general, inhibition refers to the change of the read-out against control, counted positive when it falls. On to `Cc1cc(O)ccc1Sc1ccc(O)cc1C`, for which the IC50 in [5], in series [7] and in series [9] was 10 µM each time. Also, the inhibition entry in the series on Yersinia pestis [6], with Yersinia pestis [8] and in the series on Yersinia pestis [10] was “Dose-dependent effect” throughout. In addition, the Activity entry is “Toxic” in the series on HeLa [1], “Toxic” in the series with HeLa [2], “Non-toxic” with Yersinia pestis [3] and “Toxic” in the series on HeLa [4]. In addition, the inhibition result with Escherichia coli was “inactive”.

`Cc1ccc(CSc2nc(C(=O)O)ccc2C#N)cc1`: the inhibition entry is “Dose-dependent effect” in the series with Yersinia pestis [6]; 96% in the series with Escherichia coli (concentration not given here); “Dose-dependent effect” with Yersinia pestis [8]; “Dose-dependent effect” with HeLa [12]; “Dose-dependent effect” in the series on Yersinia pestis [10]. The Activity result in the series with HeLa [1], in the series on HeLa [2], in the series on Yersinia pestis [3] and in the series with HeLa [4] was “Non-toxic” throughout. The inhibition result in the series on Yersinia pestis [11] is “inactive”.

`Cc1ccc(-c2nn(-c3ccccc3)cc2C2CC(c3cccs3)=NN2C(=O)CCCC(=O)O)cc1` (stereo unspecified): the inhibition entry with Yersinia pestis [6], in the series with Yersinia pestis [8], with HeLa [12] and in the series with Yersinia pestis [10] was “Dose-dependent effect” each time. The Activity result in the series on HeLa [1], in the series with HeLa [2], in the series on Yersinia pestis [3] and in the series on HeLa [4] was “Non-toxic” each time. The inhibition entry in the series on Yersinia pestis [11] was “inactive”. Moreover, the INCC50 entry in the series on Escherichia coli was “inactive”.

On to `O=C(Nc1cccc(C2=NCCN2)c1)Nc1cccc(C2=NCCN2)c1` [IMIDOCARB DIPROPIONATE], for which the inhibition at 40 µM in the series with Yersinia pestis [13] amounted to 50%.

Regarding `O=C(N/N=C/c1cc(Br)cc(Br)c1O)c1ccc([N+](=O)[O-])cc1`, in the series with Yersinia pestis [3], the Activity result is “Toxic”.

With `O=C(Nc1cccc(C2=NCCN2)c1)Nc1cccc(C2=NCCN2)c1`, the inhibition result in the series with Yersinia pestis [6] is “Dose-dependent effect”; in the series with Escherichia coli (concentration not given here), 81%; in the series on Yersinia pestis [8] it was “Dose-dependent effect”; in the series on HeLa [12], “Dose-dependent effect”; with Yersinia pestis [10] it was “Dose-dependent effect”; in the series with Yersinia pestis [16], 50%. Further, in the series on Yersinia pestis [11], the inhibition entry is “Active”. Also, the inhibition result in the series on Yersinia pestis [14] and in the series on Yersinia pestis [15] was “inactive” throughout.
